Calls of active or inactive are those of the source. The calls are words filed in the database; no cut-off is given here.

The inhibition is the relative decrease from the control value, in per cent.

The subject of data set [1] is A549. As to the kind of experiment: Induction of apoptosis in human A549 cells assessed as necrotic cells at 1 uM after 48 hrs by AnnexinV-FITC/PI staining-based flow cytometric analysis (reference value: 0.664%). The class given is functional. Background: In flow cytometry, cells or beads pass a laser one at a time.
Data set [2] relates to A549. As to the kind of experiment: Induction of apoptosis in human A549 cells assessed as early apoptotic cells at 0.25 uM after 48 hrs by AnnexinV-FITC/PI staining-based flow cytometric analysis (reference value: 2.91%). It is filed as functional.
The subject of data set [3] is NCI-H1299. As to the kind of experiment: Down regulation CDK9 expression in human H1299 cells at 0.25 to 1 uM after 24 hrs by Western blot analysis. It is filed as functional, cell-based. The procedure, abridged: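 A549 and H1299 cells treated for 24 h with serial dilutions alongside a DMSO control. Protein extracts resolved and immunoblotted.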
(In general: A western blot detects proteins with antibodies after separation by electrophoresis.)

Data set [4] is described as follows: Intrinsic clearance in Beagle dog liver microsomes at 2 uM in presence of NADPH measured up to 1 hr by HPLC analysis. The class given is ADME, Canis lupus familiaris, Microsome. Background: Microsomes from liver hold many membrane-bound enzymes, among them those of drug oxidation.
Data set [5] has as its system NCI-H1299. As to the kind of experiment: Antitumour activity against human H1299 cells xenografted in Balb/c mouse assessed as tumour weight at 80 mg/kg, po after 21 days by digital caliper method (reference value: 2.17 g). The class given is functional. In outline:
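Female nude mice, 6-8 weeks old, injected subcutaneously with 1×10^6 H1299 cells (100 µL of a 1×10^7/mL suspension in serum-free medium). At 100-120 mm3, randomized into groups of 5. Dosed orally each day for 21 days with drug dissolved in DMSO, or with vehicle. Caliper measurements and body weight taken every other day. Volume = short²×long×0.5. Growth inhibition based on change in volume relative to vehicle. Tumours weighed at the end.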

Data set [6] addresses Hepatocyte growth factor receptor (Homo sapiens) (UniProt P08581). Description: Inhibition of recombinant human MET A1209G/V1290L mutant (974 to end residues) at 1 uM using KKKGQEEEYVFIE as substrate measured after 40 mins in presence of [gamma33P]ATP by scintillation counting method relative to control.
The target of data set [7] is Mitogen-activated protein kinase kinase kinase 11 (Homo sapiens) (UniProt Q16584). As to the kind of experiment: Inhibition of human MLK3 at 1 uM by radiometric method relative to control. The procedure, abridged:
(§1)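 Percent inhibition of kinase activity at a single compound concentration, measured by the outsourced Eurofins KinaseProfiler panel. Values are the mean of two independent experiments.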

Data set [8] has as its target SRSF protein kinase 3 (Homo sapiens) (UniProt Q9UPE1). As to the kind of experiment: Inhibition of recombinant full-length human MSSK1 at 1 uM using ERMRPRKRQGSVRRRV as substrate measured after 40 mins in presence of [gamma33P]ATP by scintillation counting method relative to control.
Data set [9] addresses Serine/threonine-protein kinase 38-like (Homo sapiens) (UniProt Q9Y2H1). Description: Inhibition of recombinant human NDR2 (83 to end residues) at 1 uM using RSRSRSRSRSRSRSR as substrate measured after 120 mins in presence of [gamma33P]ATP by scintillation counting method relative to control.
The target in data set [10] is CDK7/Cyclin H/MNAT1 (Homo sapiens) (UniProt P51946+P50613+P51948). Description: Inhibition of human full length recombinant CDK7/cyclinH/MAT1 at 1 uM using peptide as substrate incubated for 40 mins in presence of [gamma-33P]ATP at by radiometric assay relative to control. The class given is protein-complex assay.
Data set [11] concerns Serine/threonine-protein kinase Chk2 (Homo sapiens), O96017 [I157T]. As to the kind of experiment: Inhibition of recombinant human CHK2 I157T mutant (5 to end residues) at 1 uM using KKKVSRSGLYRSPSMPENLNRPR as substrate measured after 40 mins in presence of [gamma33P]ATP by scintillation counting method relative to control. The procedure, abridged: (§2)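 Single-point inhibition at 1 µM was measured in the Eurofins KinaseProfiler panel. Values are the mean of two independent experiments.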
Chain of Serine/threonine-protein kinase Chk2 (Homo sapiens), O96017 [I157T] (O96017 whole entry I157T): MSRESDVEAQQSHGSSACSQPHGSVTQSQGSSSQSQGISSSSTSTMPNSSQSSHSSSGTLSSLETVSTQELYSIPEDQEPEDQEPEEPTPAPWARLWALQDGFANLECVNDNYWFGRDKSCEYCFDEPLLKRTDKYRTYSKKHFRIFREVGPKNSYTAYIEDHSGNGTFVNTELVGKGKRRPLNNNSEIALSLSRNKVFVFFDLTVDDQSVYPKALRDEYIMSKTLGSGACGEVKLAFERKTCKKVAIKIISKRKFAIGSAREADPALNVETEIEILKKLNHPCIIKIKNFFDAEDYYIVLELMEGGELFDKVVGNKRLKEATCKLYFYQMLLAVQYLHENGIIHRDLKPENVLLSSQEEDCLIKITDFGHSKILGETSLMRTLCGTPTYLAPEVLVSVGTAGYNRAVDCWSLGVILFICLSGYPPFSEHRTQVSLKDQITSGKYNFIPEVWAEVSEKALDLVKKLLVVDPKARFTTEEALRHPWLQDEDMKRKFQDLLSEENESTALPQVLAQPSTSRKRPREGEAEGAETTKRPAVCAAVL

Data set [12] deals with Mast/stem cell growth factor receptor Kit (Homo sapiens) (UniProt P10721). As to the kind of experiment: Inhibition of recombinant human cKit (544 to end residues) at 1 uM using Poly(Glu,Tyr) 4:1 as substrate measured after 40 mins in presence of [gamma33P]ATP by scintillation counting method relative to control. In outline:
as §2

In data set [13] the target is Serine/threonine-protein kinase Nek3 (Homo sapiens) (UniProt P51956). Description: Inhibition of recombinant full-length human NEK3 at 1 uM using myelin basic protein as substrate measured after 40 mins in presence of [gamma33P]ATP by scintillation counting method relative to control.
Chain of Serine/threonine-protein kinase Nek3 (Homo sapiens) (P51956 whole entry): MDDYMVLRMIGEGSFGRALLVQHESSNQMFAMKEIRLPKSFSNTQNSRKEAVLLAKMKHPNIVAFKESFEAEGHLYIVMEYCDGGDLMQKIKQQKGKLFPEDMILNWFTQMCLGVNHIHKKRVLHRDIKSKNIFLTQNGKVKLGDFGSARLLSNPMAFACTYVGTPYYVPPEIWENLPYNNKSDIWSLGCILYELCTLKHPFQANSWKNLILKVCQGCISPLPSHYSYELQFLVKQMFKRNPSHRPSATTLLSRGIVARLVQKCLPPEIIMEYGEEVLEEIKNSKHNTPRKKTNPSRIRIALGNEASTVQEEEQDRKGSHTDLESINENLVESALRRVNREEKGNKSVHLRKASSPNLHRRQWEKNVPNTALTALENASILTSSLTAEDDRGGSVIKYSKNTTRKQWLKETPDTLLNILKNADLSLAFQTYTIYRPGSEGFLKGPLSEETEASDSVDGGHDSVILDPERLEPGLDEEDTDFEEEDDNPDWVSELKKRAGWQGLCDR
Data set [14] deals with Serine/threonine-protein kinase PAK 6 (Homo sapiens) (UniProt Q9NQU5). As to the kind of experiment: Inhibition of recombinant human PAK6 (382 to end residues) at 1 uM using RRRLSFAEPG as substrate measured after 40 mins in presence of [gamma33P]ATP by scintillation counting method relative to control.
The species entered for another data set is Homo sapiens. As to the kind of experiment: Inhibition of recombinant human DDR1 V833L mutant (492 to end residues) at 1 uM using KKKSPGEYVNIEFG as substrate measured after 40 mins in presence of [gamma33P]ATP by scintillation counting method relative to control.
Data set [15] concerns the target Serine/threonine-protein kinase D3 (Homo sapiens) (UniProt O94806). Description: Inhibition of recombinant full-length human PKD3 at 1 uM using KKLRRTLSVA as substrate measured after 40 mins in presence of [gamma33P]ATP by scintillation counting method relative to control.
Data set [16] addresses Receptor-interacting serine/threonine-protein kinase 2 (Homo sapiens) (UniProt O43353). As to the kind of experiment: Inhibition of human RIPK2 (1 to 299 residues) at 1 uM using myelin basic protein as substrate measured after 120 mins in presence of [gamma33P]ATP by scintillation counting method relative to control. In outline: as §1
In data set [17] the test system is Homeodomain-interacting protein kinase 2 (Homo sapiens), Q9H2X6 [UNDEFINED MUTATION]. Description: Inhibition of recombinant human HIPK2 I471N mutant (165 to 564 residues) at 1 uM using myelin basic protein as substrate measured after 40 mins in presence of [gamma33P]ATP by scintillation counting method relative to control.
Chain of Homeodomain-interacting protein kinase 2 (Homo sapiens), Q9H2X6 [UNDEFINED MUTATION] (Q9H2X6 whole entry, looked up, stated change not applied, the tested form may be a part): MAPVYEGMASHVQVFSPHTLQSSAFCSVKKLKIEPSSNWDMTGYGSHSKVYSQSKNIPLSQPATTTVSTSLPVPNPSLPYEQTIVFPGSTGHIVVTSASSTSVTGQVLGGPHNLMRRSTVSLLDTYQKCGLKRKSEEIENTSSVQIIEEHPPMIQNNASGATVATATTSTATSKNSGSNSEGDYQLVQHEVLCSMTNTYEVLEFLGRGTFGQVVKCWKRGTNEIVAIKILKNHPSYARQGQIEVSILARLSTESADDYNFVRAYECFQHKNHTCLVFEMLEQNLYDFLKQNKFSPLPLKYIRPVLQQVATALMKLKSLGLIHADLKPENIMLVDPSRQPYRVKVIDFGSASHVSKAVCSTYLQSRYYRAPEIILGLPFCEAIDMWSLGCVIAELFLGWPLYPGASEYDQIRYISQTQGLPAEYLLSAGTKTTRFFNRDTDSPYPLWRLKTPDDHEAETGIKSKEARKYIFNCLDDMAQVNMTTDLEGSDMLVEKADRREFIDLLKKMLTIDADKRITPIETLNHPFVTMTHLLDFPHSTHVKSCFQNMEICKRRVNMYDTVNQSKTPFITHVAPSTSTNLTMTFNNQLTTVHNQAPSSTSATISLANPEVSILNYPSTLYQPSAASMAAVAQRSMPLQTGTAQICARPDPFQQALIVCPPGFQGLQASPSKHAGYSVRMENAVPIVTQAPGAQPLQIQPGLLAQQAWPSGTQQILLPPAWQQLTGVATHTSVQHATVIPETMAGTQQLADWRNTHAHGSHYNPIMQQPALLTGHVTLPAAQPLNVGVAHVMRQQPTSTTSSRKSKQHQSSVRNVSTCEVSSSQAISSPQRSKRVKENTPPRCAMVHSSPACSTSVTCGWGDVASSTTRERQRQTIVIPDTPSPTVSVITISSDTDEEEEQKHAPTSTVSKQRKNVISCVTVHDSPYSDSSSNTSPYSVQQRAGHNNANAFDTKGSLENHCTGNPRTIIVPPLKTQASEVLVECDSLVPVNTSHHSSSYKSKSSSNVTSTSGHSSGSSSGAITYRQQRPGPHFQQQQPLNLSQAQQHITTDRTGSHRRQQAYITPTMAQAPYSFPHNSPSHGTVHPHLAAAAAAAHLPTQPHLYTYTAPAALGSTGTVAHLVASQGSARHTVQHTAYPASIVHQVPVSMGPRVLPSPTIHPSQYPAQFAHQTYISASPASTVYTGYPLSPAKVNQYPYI
The target of data set [18] is Serine/threonine-protein kinase PLK2 (Homo sapiens) (UniProt Q9NYY3). As to the kind of experiment: Inhibition of human Snk (65 to 409 residues) at 1 uM using casein as substrate measured after 40 mins in presence of [gamma33P]ATP by scintillation counting method relative to control. In outline: as §1
The test system of data set [19] is TGF-beta receptor type-1 (Homo sapiens), P36897 [T204D]. Description: Inhibition of human TGFBR1 T204D mutant (200 to end residues) at 1 uM using casein as substrate measured after 40 mins in presence of [gamma33P]ATP by scintillation counting method relative to control. In outline:
as §1

Data set [20] concerns the target Mitogen-activated protein kinase 10 (Homo sapiens) (UniProt P53779). As to the kind of experiment: Inhibition of recombinant full-length human JNK3 at 1 uM using peptide as substrate measured after 40 mins in presence of [gamma33P]ATP by scintillation counting method relative to control.
Data set [21] concerns PI3-kinase p110-alpha/p85-alpha (Homo sapiens), P27986+P42336 [E542K]. Description: Inhibition of recombinant full-length human PI3K p110alpha/p85alpha E542K mutant at 1 uM using phosphatidylinositol-4, 5-bisphosphate as substrate measured after 40 mins by HTRF assay relative to control.

Chain of Receptor-interacting serine/threonine-protein kinase 2 (Homo sapiens) (O43353 whole entry, the tested form may be a part): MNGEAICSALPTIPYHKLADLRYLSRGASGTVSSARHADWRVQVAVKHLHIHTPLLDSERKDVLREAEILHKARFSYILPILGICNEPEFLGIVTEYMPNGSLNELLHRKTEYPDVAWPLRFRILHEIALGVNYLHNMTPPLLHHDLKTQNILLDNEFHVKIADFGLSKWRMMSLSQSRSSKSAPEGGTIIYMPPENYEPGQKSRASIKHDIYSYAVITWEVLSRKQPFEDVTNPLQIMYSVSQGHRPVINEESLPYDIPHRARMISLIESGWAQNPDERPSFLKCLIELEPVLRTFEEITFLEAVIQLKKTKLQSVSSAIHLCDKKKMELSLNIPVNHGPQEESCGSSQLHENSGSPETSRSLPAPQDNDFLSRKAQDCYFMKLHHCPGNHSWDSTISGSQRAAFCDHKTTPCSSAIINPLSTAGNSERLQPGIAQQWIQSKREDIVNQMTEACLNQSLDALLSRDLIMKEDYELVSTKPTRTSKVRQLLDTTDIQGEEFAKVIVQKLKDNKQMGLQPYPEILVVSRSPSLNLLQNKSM
Chain of TGF-beta receptor type-1 (Homo sapiens), P36897 [T204D] (P36897 whole entry T204D): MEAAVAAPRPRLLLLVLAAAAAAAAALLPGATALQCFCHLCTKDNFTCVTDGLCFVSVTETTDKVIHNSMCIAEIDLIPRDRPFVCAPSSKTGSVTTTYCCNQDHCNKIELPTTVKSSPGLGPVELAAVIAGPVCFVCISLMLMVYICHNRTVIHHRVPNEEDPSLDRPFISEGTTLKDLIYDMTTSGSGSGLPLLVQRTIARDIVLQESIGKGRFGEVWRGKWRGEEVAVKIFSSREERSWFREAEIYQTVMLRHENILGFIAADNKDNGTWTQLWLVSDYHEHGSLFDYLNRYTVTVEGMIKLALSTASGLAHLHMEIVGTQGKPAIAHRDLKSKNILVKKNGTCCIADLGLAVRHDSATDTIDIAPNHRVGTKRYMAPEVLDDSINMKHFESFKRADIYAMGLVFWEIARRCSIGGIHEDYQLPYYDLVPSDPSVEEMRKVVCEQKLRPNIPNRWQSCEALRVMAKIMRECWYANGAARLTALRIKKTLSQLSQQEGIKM
Chain of Mast/stem cell growth factor receptor Kit (Homo sapiens) (P10721 whole entry): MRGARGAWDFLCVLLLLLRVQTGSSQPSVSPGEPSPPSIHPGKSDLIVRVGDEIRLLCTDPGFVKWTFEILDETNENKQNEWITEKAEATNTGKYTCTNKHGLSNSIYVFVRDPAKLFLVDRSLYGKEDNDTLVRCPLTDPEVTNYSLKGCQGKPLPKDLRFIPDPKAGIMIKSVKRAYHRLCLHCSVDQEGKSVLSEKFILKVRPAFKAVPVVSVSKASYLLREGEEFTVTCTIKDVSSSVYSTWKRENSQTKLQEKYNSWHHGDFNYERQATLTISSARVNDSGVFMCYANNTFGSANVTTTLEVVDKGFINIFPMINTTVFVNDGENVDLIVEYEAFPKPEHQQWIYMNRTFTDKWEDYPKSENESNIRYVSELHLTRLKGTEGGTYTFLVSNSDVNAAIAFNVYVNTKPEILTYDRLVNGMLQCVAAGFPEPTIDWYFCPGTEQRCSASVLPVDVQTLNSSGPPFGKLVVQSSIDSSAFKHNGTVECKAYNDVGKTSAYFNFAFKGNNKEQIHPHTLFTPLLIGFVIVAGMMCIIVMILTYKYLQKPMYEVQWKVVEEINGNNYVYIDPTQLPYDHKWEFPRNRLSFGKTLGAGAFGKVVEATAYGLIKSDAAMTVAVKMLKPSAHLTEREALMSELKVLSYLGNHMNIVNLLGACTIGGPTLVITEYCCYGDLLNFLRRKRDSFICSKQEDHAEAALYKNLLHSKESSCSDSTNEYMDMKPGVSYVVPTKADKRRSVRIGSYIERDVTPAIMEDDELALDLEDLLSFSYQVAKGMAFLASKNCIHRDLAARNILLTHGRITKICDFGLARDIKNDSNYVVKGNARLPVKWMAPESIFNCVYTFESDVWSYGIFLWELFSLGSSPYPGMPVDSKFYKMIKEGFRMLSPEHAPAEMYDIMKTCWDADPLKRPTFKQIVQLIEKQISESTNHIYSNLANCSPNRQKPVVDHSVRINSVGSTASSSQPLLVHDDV
Chain of SRSF protein kinase 3 (Homo sapiens) (Q9UPE1 whole entry): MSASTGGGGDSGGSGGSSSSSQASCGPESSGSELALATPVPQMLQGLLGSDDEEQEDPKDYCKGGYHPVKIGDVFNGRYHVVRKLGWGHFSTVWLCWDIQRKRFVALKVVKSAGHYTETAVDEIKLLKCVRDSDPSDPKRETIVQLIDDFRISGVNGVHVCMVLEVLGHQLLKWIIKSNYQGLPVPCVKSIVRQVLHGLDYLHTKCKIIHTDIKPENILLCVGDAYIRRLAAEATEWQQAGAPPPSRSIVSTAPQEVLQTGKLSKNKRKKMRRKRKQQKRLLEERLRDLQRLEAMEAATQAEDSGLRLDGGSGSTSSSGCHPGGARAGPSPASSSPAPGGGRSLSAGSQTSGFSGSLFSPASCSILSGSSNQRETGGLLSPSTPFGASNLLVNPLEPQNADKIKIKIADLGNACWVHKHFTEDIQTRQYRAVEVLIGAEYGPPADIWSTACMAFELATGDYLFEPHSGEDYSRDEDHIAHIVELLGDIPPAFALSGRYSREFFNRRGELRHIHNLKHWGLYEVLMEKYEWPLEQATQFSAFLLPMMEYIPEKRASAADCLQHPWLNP

Take `CN(C)C(=O)c1cc2cnc(Nc3ccc(NC(=O)CCCCCCCN=C=S)cc3)nc2n1C1CCCC1`: the Activity with A549 [1] is recorded as 7.76%; in the data set with A549 [2], 1.76%; in the data set with NCI-H1299 [5] it was 0.18 g. Besides, in the data set with NCI-H1299 [3], the result was inactive. Further, the CLH in data set [4] is 87 µL/min/mg. In addition, the inhibition was 84% in [6]; 90% in data set [7]; 18% in [8]; 20% in data set [9]; 55% in data set [10]; 43% in [11]. The inhibition in data set [12] was 26%; in data set [13] it was 19%; in [14], 9%; in the data set listed under Homo sapiens it was 47%; in [15] it was 15%; in [16] it was 24%. Also, the inhibition was determined as 7% in data set [17]; 4% in data set [18]; 13% in [19]; 85% in data set [20]; 10% in data set [21].

(Values after ChEMBL document CHEMBL4376814, “Novel cyclin-dependent kinase 9 (CDK9) inhibitor with suppression of cancer stemness activity against non-small-cell lung cancer” (Eur J Med Chem, 2019).)
